Measured values from different studies.
Each line is one published result; the experiments were not run side by side.
Target: Mitogen-activated protein kinase kinase kinase 20 (MAP3K20, Homo sapiens, UniProt Q9NYL2)

CC(=O)c1c(NS(C)(=O)=O)c2cc(-c3ccc(Cl)cc3)c(-c3ccc(Cl)cc3Cl)nc2n(C)c1=O — remaining binding (cell-free assay, competition with immobilised ligand; 1 µM): 92%
CC(C)(C)c1nc(-c2cccc(NS(=O)(=O)c3c(F)cccc3F)c2F)c(-c2ccnc(N)n2)s1 — remaining activity (enzyme activity, inhibitor, radiometric; 1 µM): 101%
CCCCNc1ncc2c(-c3ccc(F)cc3)nn(C[C@H]3CC[C@H](N)CC3)c2n1 — inhibition (target engagement in cells, inhibitor, chemoproteomics; 20 mM): 35.9%
CC1(C)NC(=O)c2[nH]c3c(Cl)c(Cl)ccc3c2C1C#N (centres unmarked) — ΔTm (thermal stability, DSF; 10 µM): 0.6 °C
Nc1c(C(=O)NCc2ccc(C(=O)NCCCC3CCCCC3)cc2)cnn1-c1ccccc1 — remaining binding (binding, competition with immobilised ligand; 1 µM): 42%
O=C1Nc2ccc(Cl)cc2C1=Cc1cc(Cl)c(O)c(Cl)c1 — remaining signal (cell-free assay; 0.5 µM): 77.4%
Cc1nccc(COC(=O)N2C[C@@H]3[C@@H](CNC(=O)c4ccc5[nH]nnc5c4)[C@@H]3C2)n1 — remaining binding (cell-free assay, competition with immobilised ligand; 1 µM): 90%
Cn1c2c(c3ccc(Cl)c(Cl)c31)C(C#N)C1(CCCC1)NC2=O (centres unmarked) — ΔTm (thermal stability, DSF; 10 µM): -0.1 °C
CNC(=O)c1ccc(Nc2ncc(C(F)(F)F)c(NCc3nccnc3N(C)S(C)(=O)=O)n2)cc1 — remaining binding (cell-free assay, competition with immobilised ligand; 0.1 µM): 100%
O=C(Nc1cnn(-c2csc(C(=O)NC3COC3)c2)c1)Nc1c(F)cccc1Cl — remaining activity (enzyme activity, inhibitor; 5 µM): 90.4%
CC(=O)N1CCC(c2ccc(C(=O)NC(=N)N)cc2C(F)(F)F)CC1 — remaining binding (cell-free assay, competition with immobilised ligand; 1 µM): 100%
Cn1c2c(c3ccc(Cl)c(Cl)c31)C(C#N)C1(CCNCC1)NC2=O (racemic) — ΔTm (thermal stability, DSF; 10 µM): 0 °C
COc1cc2c(N3CCN(C(=O)Nc4ccc(OC(C)C)cc4)CC3)ncnc2cc1OCCCN1CCCCC1 — remaining signal (cell-free assay; 0.5 µM): 99.7%
O=C(N1CCS(=O)(=O)CC1)N1C[C@H](c2ccc(OC(F)(F)F)cc2)C[C@H](c2nc(C3CC3)no2)C1 — remaining binding (cell-free assay, competition with immobilised ligand; 1 µM): 100%
Cn1c2c(c3ccc(Cl)c(Cl)c31)C(C#N)C(C)(C)NC2=O (centres unmarked) — ΔTm (thermal stability, DSF; 10 µM): 0.4 °C
CNC(=O)c1cc2c(Oc3ccc(NC(=O)C4(C(=O)Nc5ccc(F)cc5)CC4)cc3)ccnc2cc1OC — inhibition (enzyme activity, inhibitor, radiometric; 1 µM): 82%
CCN1CCC2(CC1)NC(=O)c1c(c3ccc(Cl)c(Cl)c3n1C)C2C#N (racemic) — ΔTm (thermal stability, DSF; 10 µM): -0.3 °C
O=C1NC(=O)c2cc(Nc3ccc(F)cc3)c(Nc3ccc(F)cc3)cc21 — remaining signal (cell-free assay; 0.5 µM): 94.5%
Nc1ncnc2c1ncn2[C@@H]1O[C@H](COP(=O)(O)OP(=O)(O)OP(=O)(O)O)[C@@H](O)[C@H]1O — Km (enzyme activity, substrate, mass spectrometry): 140 µM
CN(c1ccnc(CNc2nc(Nc3ccc4c(c3)CC(=O)N4)ncc2C(F)(F)F)n1)S(C)(=O)=O — remaining binding (cell-free assay, competition with immobilised ligand; 1 µM): 100%
CCOc1cc(-c2nncn2C)ccc1Nc1ncc2cc(C)nc(NCC(C)(C)C)c2n1 — inhibition (cell-free assay, TR-FRET; 1 µM): ≤ 15%
c1ccc(CNc2nc(N3CCOc4ccccc43)nc3c2CCCC3)cc1 — inhibition (target engagement in cells, inhibitor, chemoproteomics; 20 mM): -6.3%
Cc1ccc(NC(=O)c2ccc(CN3CCN(C)CC3)cc2)cc1Nc1nc(-c2cccnc2)cs1 — remaining signal (cell-free assay; 0.5 µM): 86.8%
CSc1cccnc1N1CCN(Cc2nc3ccccc3[nH]2)CC1 — remaining binding (cell-free assay, competition with immobilised ligand; 1 µM): 100%
Cn1c2c(c3ccc(Cl)c(Cl)c31)C(C#N)C1(CCOCC1)NC2=O (centres unmarked) — ΔTm (thermal stability, DSF; 10 µM): 0.1 °C
CC(C)(O)[C@H]1CC[C@H](Nc2ccc3ncc(-c4cccc(C(F)(F)F)c4)n3n2)CC1 — remaining activity (enzyme activity, inhibitor; 1 µM): 75.7%
